Measurements from ChEMBL document CHEMBL1932987, “Straightforward palladium-mediated synthesis and biological evaluation of benzo[j]phenanthridine-7,12-diones as anti-tuberculosis agents” (Eur J Med Chem, 2012).
Converted amounts (≈) assume the structure as drawn. The source made the active and inactive calls. The rule behind the calls is not given here.

Experiments:
[1] = tested on: Mycobacterium tuberculosis; assay: Antimycobacterial activity against Mycobacterium tuberculosis H37Rv expressing pSMT1 after 1 to 7 days by luminescent assay; assay type: functional
How it was run: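 Luminescent M.tb. H37Rv carrying pSMT1 (luxAB, hsp60 promoter) in 7H9 + 10% FCS. Bacteria filtered, recovered 1 h at 37 °C, 5% CO2, added at 50,000 RLU/ml. Serial dilutions from 1 mM DMSO stocks, triplicate wells. Luminometry after 1, 3 and 7 days; MIC50 = 50% growth reduction.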

[2] = Cytotoxicity against mouse J774 cells assessed as viability at 1 uM after 7 days by neutral red uptake assay; assay type: cell-based; conditions: read-out: Activity
How it was run: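 Uninfected J774 macrophages exposed to compound in parallel with the infection assay; viability read by neutral red uptake over the same exposure period.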

Salmonella typhimurium = assay: Genotoxicity in Salmonella Typhimurium expressing episomal lux operon assessed as concentration required to cause toxicity in presence of S9 fraction; assay type: organism-based; conditions: salmonella enterica subsp. enterica serovar typhimurium
How it was run: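 VITOTOX with genetically engineered Salmonella typhimurium strains, with or without S9 from aroclor-treated rat liver. Genotoxicity reported by a luxCDABE reporter under the RecN promoter. Tested at 10, 1 and 0.1 µM; lowest concentration showing cytotoxicity recorded.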

[3] = tested on: Mycobacterium tuberculosis; assay: Antimycobacterial activity against Mycobacterium tuberculosis H37Rv infected in mouse J774 cells assessed as reduction of parasite growth at 0.3 uM after 7 days by luminescence assay; assay type: functional, organism-based
How it was run: (§1)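 Murine J774 macrophages, 100,000 per well, recovered overnight, then infected with luminescent M.tb. H37Rv (10^4 CFU, MOI 0.1) in DMEM with penicillin and Fungizone. Cells treated with compound at final 10, 3, 1, 0.3, 0.1 µM. Monolayers lysed after 1, 3 or 7 days; intracellular bacteria read by luminometry of lysate. Triplicate cultures, mean RLU.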

[4] = tested on: Mycobacterium tuberculosis; assay: Antimycobacterial activity against Mycobacterium tuberculosis H37Rv infected in mouse J774 cells assessed as reduction of parasite growth at 1 uM after 3 days by luminescence assay; assay type: functional; design: scale not given: the % may be the effect or the level left; how it was run: as §1
[5] = Selectivity index, ratio of IC50 for human HepG2/C3A cells to MIC50 for Mycobacterium tuberculosis H37Rv; assay type: functional
How it was run: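 Selectivity index is the IC50 from the C3A neutral red uptake assay divided by the MIC50 against luminescent M.tb. H37Rv.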

[6] = tested on: Mycobacterium tuberculosis; assay: Antimycobacterial activity against Mycobacterium tuberculosis H37Rv infected in mouse J774 cells assessed as reduction of parasite growth at 1 uM after 1 day by luminescence assay; assay type: functional; design: scale not given: the % may be the effect or the level left; how it was run: as §1
[7] = Induction of DNA fragmentation in human HepG2/C3A cells at 0.3 uM after 24 hrs by alkaline comet assay (reference value: 3.69%); assay type: toxicity, cell-based
How it was run: (§2)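 Alkaline comet assay on C3A cells, 100,000 per well, pre-incubated 24 h with compound at 3, 1, 0.3 or 0.1 µM. Cells embedded in agarose on slides, lysed 1 h, electrophoresed 20 min at 300 mA, neutralized, stained with gel red. % tail DNA measured by fluorescence microscopy; compared with negative control by Mann-Whitney U test.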

[8] = tested on: Mycobacterium tuberculosis; assay: Antimycobacterial activity against Mycobacterium tuberculosis H37Rv expressing pSMT1 after 1 to 7 days by BACTEC 460-TB assay; assay type: functional
How it was run: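 Radiometric BACTEC 460-TB culture of M.tb. H37Rv in 7H9-based medium. Pre-culture grown to GI 300, then inoculated into a fresh vial with serial compound dilutions made at 40x final concentration from 1 mM DMSO stocks. GI (14C-palmitate to 14CO2) read daily against untreated inocula diluted 100-fold at inoculation. MIC99 taken as 99% inhibition. Each measurement done at least twice.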

[9] = Induction of DNA fragmentation in human HepG2/C3A cells at 0.1 uM after 24 hrs by alkaline comet assay (reference value: 3.69%); assay type: toxicity, cell-based; how it was run: as §2
[10] = tested on: Mycobacterium tuberculosis; assay: Antimycobacterial activity against Mycobacterium tuberculosis H37Rv infected in mouse J774 cells assessed as reduction of parasite growth at 1 uM after 7 days by luminescence assay; assay type: functional; design: scale not given: the % may be the effect or the level left; how it was run: as §1
[11] = Induction of DNA fragmentation in human HepG2/C3A cells at 3 uM after 24 hrs by alkaline comet assay (reference value: 3.69%); assay type: toxicity, cell-based; how it was run: as §2
[12] = Induction of DNA fragmentation in human HepG2/C3A cells at 1 uM after 24 hrs by alkaline comet assay (reference value: 3.69%); assay type: toxicity, cell-based; how it was run: as §2
[13] = Cytotoxicity against human HepG2/C3A cells after 24 hrs by neutral red uptake assay; assay type: cell-based
How it was run: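 C3A hepatocytes in DMEM + 10% FCS, 40,000 per well, recovered at 37 °C, 5% CO2. Exposed 24 h to final 10, 3, 1, 0.3, 0.1 µM from 1 mM DMSO stocks. Neutral red added for 3 h, extracted with ethanol/acetic acid, OD read at 530 nm with 620 nm reference. IC50 = 50% neutral red uptake.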

Structure (SMILES) | MIC50 [1] | viability at 168 h, 1 µM [2] | Activity (Salmonella typhimurium) | Activity [3] | Activity [4] | Selectivity Index [5] | Activity [6] | Activity [7] | MIC99 [8] | Activity [9] | Activity [10] | Activity [11] | Activity [12] | IC50 [13]
Cc1ccc2c3c(cnc2c1)C(=O)c1ccccc1C3=O | 0.21 µM (≈ 0.0574 µg/mL) | 92.9% | 10 µM | inactive | 74.2% | 15.29 | 47.6% | 2.52% | 0.64 µM (≈ 0.175 µg/mL) | 3.47% | 83.5% | 3.31% | 2.15% | 3210 nM
Cc1cccc2c3c(cnc12)C(=O)c1ccccc1C3=O | 3.68 µM (≈ 1.01 µg/mL) | – | 10 µM | – | – | 1.08 | – | – | 4.3 µM (≈ 1.18 µg/mL) | – | – | – | – | 3960 nM
O=C1c2ccccc2C(=O)c2c1cnc1ccccc21 | 1.2 µM (≈ 0.311 µg/mL) | – | 1 µM | – | – | 1.26 | – | – | 1.9 µM (≈ 0.493 µg/mL) | – | – | – | – | 1510 nM
COc1ccc2ncc3c(c2c1)C(=O)c1ccccc1C3=O | 0.43 µM (≈ 0.124 µg/mL) | – | 10 µM | – | – | 2.22 | – | – | – | – | – | – | – | 950 nM
Cc1ccc2ncc3c(c2c1)C(=O)c1ccccc1C3=O | 0.88 µM (≈ 0.24 µg/mL) | – | 10 µM | – | – | 1.69 | – | – | 1.53 µM (≈ 0.418 µg/mL) | – | – | – | – | 1480 nM
O=C1c2ccccc2C(=O)c2c1cnc1ccc(F)cc21 | 0.74 µM (≈ 0.205 µg/mL) | – | 1 µM | – | – | 1.46 | – | – | 1.38 µM (≈ 0.383 µg/mL) | – | – | – | – | 1090 nM
O=C1c2ccccc2C(=O)c2c1cnc1ccc(Cl)cc21 | 1.03 µM (≈ 0.303 µg/mL) | – | 1 µM | – | – | 1.5 | – | – | 1.35 µM (≈ 0.397 µg/mL) | – | – | – | – | 1560 nM
NNC(=O)c1ccncc1 [ISONIAZID] | 0.54 µM (≈ 0.0741 µg/mL) | – | – | – | – | – | – | – | – | – | – | – | – | –
COc1cccc2c3c(cnc12)C(=O)c1ccccc1C3=O | 1.66 µM (≈ 0.48 µg/mL) | – | 10 µM | – | – | 1.45 | – | – | 2.74 µM (≈ 0.793 µg/mL) | – | – | – | – | 2400 nM
